Publication PMC5094435 (Saudi Pharmaceutical Journal : SPJ, 2015)
Converted amounts (≈) assume the structure as drawn. “And” between values parts separate entries of the source, which are not always exact repeats. Identical values can stand only once.

Legend:
[1] = test system: Staphylococcus aureus (MTCC 96); assay: Antibacterial activity; assay type: cell-based; details: MTCC96, read-out: MIC, S. aureus
Summary of the method: (§1)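 Screened by a standard method against S. aureus MTCC 96, B. subtilis MTCC 121, E. coli MTCC 1652 and P. aeruginosa MTCC 741. Ciprofloxacin was the reference antibiotic. Only compounds active at 100 μg/mL went on to MIC determination.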

[2] = test system: Escherichia coli (MTCC 1652); assay: Antibacterial activity; assay type: cell-based; details: Escherichia coli, MTCC1652, read-out: MIC, E. coli
Summary of the method: as §1

[3] = test system: Pseudomonas aeruginosa (MTCC 741); assay: Antibacterial activity; assay type: cell-based; details: Pseudomonas aeruginosa, MTCC741, read-out: MIC, P. aeruginosa
Summary of the method: as §1

[4] = test system: Bacillus subtilis (MTCC 121); assay: Antibacterial activity; assay type: cell-based; details: MTCC121, read-out: MIC, B. subtilis
Summary of the method: as §1

Aspergillus niger = assay: Antifungal activity; assay type: cell-based; details: read-out: MIC, A. niger
Summary of the method: (§2)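 Run by the poison food technique against Aspergillus niger and Aspergillus flavus. Fluconazole was the reference drug.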

Aspergillus flavus = assay: Antifungal activity; assay type: cell-based; details: read-out: MIC, A. flavus
Summary of the method: as §2

[5] = test system: carrageenan induced edema; assay: Anti-inflammatory activity, carrageenan induced rat paw edema; assay type: in vivo, Wistar rats; details: inhibition of edema, rats
Summary of the method: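 Used the Winter et al. paw oedema method in Wistar rats of either sex (160–200 g), housed six per cage and acclimatised 48 h. Percent inhibition of oedema was calculated at 1, 2, 3 and 4 h. Diclofenac served as the standard drug.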

[6] = test system: tail immersion (hot water 55 °C); assay: Central analgesic activity, tail immersion method; assay type: in vivo, Swiss albino mice; details: mice, mean ± SEM; for Central analgesic activity [tail immersion (reaction time in min)] 1 h: 1 h after the dosing; for Central analgesic activity [tail immersion (reaction time in min)] 2 h: 2 h after the dosing
Summary of the method: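 Used the same mice from the writhing test after a washout period. Each mouse was held in a restrainer and the protruding tail (up to 5 cm) was dipped in 55 °C water. Withdrawal time was recorded as reaction time at 1 h and 2 h post-dose. Data are mean ± SEM, analysed by ANOVA followed by Dunnett's t test.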

[7] = test system: acetic acid induced writhing; assay: Peripheral analgesic activity, acetic acid induced writhing method; assay type: in vivo, Swiss Albino mice; details: mice; for Peripheral analgesic activity (writhing test) No. of writhing: mean ± SEM; for Peripheral analgesic activity (writhing test) % Protection: vs control group
Summary of the method: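 Writhing was induced with aqueous acetic acid in Swiss albino mice (20–30 g) of either sex, six per group. % Protection = (Wc − Wt)/Wc × 100, where Wc and Wt are the mean writhing counts of the control and test groups.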

mucosal damage = assay: Acute ulcerogenic activity; assay type: in vivo, Albino rats; details: rats, mean ± SEM
Summary of the method: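 Conducted in Albino rats (160–200 g, housed six per cage, acclimatised 48 h) following Cioli et al. Gastric mucosal damage was scored at the end of the study. Ulcerogenic potential (severity index) came from comparing the mean score of each treated group with that of the control rats.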

O=C1OC(c2ccc3ccccc3c2)=CC1=Cc1cc2cc(Cl)ccc2nc1Cl [Compound 5b, 3-[(2,6-Dichloroquinolin-3-yl)methylene]-5-(naphthalene-2-yl)furan-2(3H)-one]
MIC [1]: 12.5 µg/mL (≈ 29.9 µM)
MIC [2]: 25 µg/mL (≈ 59.8 µM)
MIC [3]: 50 µg/mL (≈ 120 µM)
MIC [4]: 12.5 µg/mL (≈ 29.9 µM)
MIC (Aspergillus niger): 25 µg/mL (≈ 59.8 µM)
MIC (Aspergillus flavus): 50 µg/mL (≈ 120 µM)
% Inhibition ± SEM After 1 h [5]: 74 ± 0.18^∗∗ %
% Inhibition ± SEM After 2 h [5]: 67 ± 0.06^∗∗ %
% Inhibition ± SEM After 3 h [5]: 39 ± 0.29%
Central analgesic activity [tail immersion (reaction time in min)] 1 h [6]: 3.2 ± 0.2^∗ min
Central analgesic activity [tail immersion (reaction time in min)] 2 h [6]: 4.4 ± 0.5 min
Peripheral analgesic activity (writhing test) No. of writhing [7]: 26.2 ± 4.1
Peripheral analgesic activity (writhing test) % Protection [7]: 37.61%
Ulcerogenic activity (severity index) (mucosal damage): 0.33 ± 0.35^∗

O=C1C(=Cc2cc3cc(Cl)ccc3nc2Cl)C=C(c2ccc3ccccc3c2)N1Cc1ccccc1 [Compound 7b, 1-Benzyl-3-[(2,6-dichloroquinolin-3-yl)methylene]-5-(naphthalene-2-yl)-1H-pyrrol-2(3H)-one]
MIC [1]: 25 µg/mL (≈ 49.3 µM)
MIC [2]: 12.5 µg/mL (≈ 24.6 µM)
MIC [3]: > 100 µg/mL
MIC [4]: 25 µg/mL (≈ 49.3 µM)
MIC (Aspergillus niger): 50 µg/mL (≈ 98.5 µM)
MIC (Aspergillus flavus): 25 µg/mL (≈ 49.3 µM)
% Inhibition ± SEM After 1 h [5]: 84 ± 0.06^∗∗ %
% Inhibition ± SEM After 2 h [5]: 74 ± 0.21^∗∗ %
% Inhibition ± SEM After 3 h [5]: 70 ± 0.23^∗ %
Central analgesic activity [tail immersion (reaction time in min)] 1 h [6]: 2.4 ± 0.3 min
Central analgesic activity [tail immersion (reaction time in min)] 2 h [6]: 3.4 ± 0.2 min
Peripheral analgesic activity (writhing test) No. of writhing [7]: 25.4 ± 4.8
Peripheral analgesic activity (writhing test) % Protection [7]: 39.52%
Ulcerogenic activity (severity index) (mucosal damage): 0.36 ± 0.35^∗

O=C(O)Cc1ccccc1Nc1c(Cl)cccc1Cl [Diclofenac, diclofenac, reference compound]
% Inhibition ± SEM After 4 h [5]: 92%
Central analgesic activity [tail immersion (reaction time in min)] 1 h [6]: 8.2 ± 0.2^∗∗ min
Central analgesic activity [tail immersion (reaction time in min)] 2 h [6]: 8.8 ± 0.2^∗∗ min
Peripheral analgesic activity (writhing test) No. of writhing [7]: 4.2 ± 1.0^∗∗
Peripheral analgesic activity (writhing test) % Protection [7]: 90%
Ulcerogenic activity (severity index) (mucosal damage): 0.86 ± 0.28

O=C1OC(c2ccc3ccccc3c2)=CC1=Cc1cc2cc([N+](=O)[O-])ccc2nc1Cl [Compound 5d, 3-[(2-Chloro-6-nitroquinolin-3-yl)methylene]-5-(naphthalene-2-yl)furan-2(3H)-one]
MIC [1]: 12.5 µg/mL (≈ 29.1 µM)
MIC [2]: 12.5 µg/mL (≈ 29.1 µM)
MIC [3]: 25 µg/mL (≈ 58.3 µM)
MIC [4]: 25 µg/mL (≈ 58.3 µM)
MIC (Aspergillus niger): 25 µg/mL (≈ 58.3 µM)
MIC (Aspergillus flavus): 25 µg/mL (≈ 58.3 µM)
% Inhibition ± SEM After 1 h [5]: 79 ± 0.12^∗∗ %
% Inhibition ± SEM After 2 h [5]: 61 ± 0.15^∗∗ %
% Inhibition ± SEM After 3 h [5]: 56 ± 0.25^∗ %
Central analgesic activity [tail immersion (reaction time in min)] 1 h [6]: 4.4 min and 4.4 ± 0.6^∗∗ min
Central analgesic activity [tail immersion (reaction time in min)] 2 h [6]: 6.5 min and 6.5 ± 0.2 ^∗ min
Peripheral analgesic activity (writhing test) No. of writhing [7]: 6.0 ± 2.2^∗∗

O=C1C(=Cc2cc3cc([N+](=O)[O-])ccc3nc2Cl)C=C(c2ccc(-c3ccccc3)cc2)N1Cc1ccccc1 [Compound 7h, 1-Benzyl-3-[(2-chloro-6-nitroquinolin-3-yl)methylene]-5-(biphenyl-4-yl)-1H-pyrrol-2(3H)-one]
MIC [1]: 25 µg/mL (≈ 46 µM)
MIC [2]: 50 µg/mL (≈ 91.9 µM)
MIC [3]: 50 µg/mL (≈ 91.9 µM)
MIC [4]: > 100 µg/mL
MIC (Aspergillus niger): 50 µg/mL (≈ 91.9 µM)
MIC (Aspergillus flavus): > 100 µg/mL
% Inhibition ± SEM After 1 h [5]: 36 ± 0.13%
% Inhibition ± SEM After 2 h [5]: 65 ± 0.24^∗∗ %
% Inhibition ± SEM After 3 h [5]: 58 ± 0.34^∗ %
Central analgesic activity [tail immersion (reaction time in min)] 1 h [6]: 5.5 min and 5.5 ± 0.3^∗∗ min
Central analgesic activity [tail immersion (reaction time in min)] 2 h [6]: 6.4 min and 6.4 ± 0.3^∗ min
Peripheral analgesic activity (writhing test) No. of writhing [7]: 10.4 ± 3.7^∗∗

O=C1NC(c2ccc3ccccc3c2)=CC1=Cc1cc2cc(Cl)ccc2nc1Cl [Compound 6b, 3-[(2,6-Dichloroquinolin-3-yl)methylene]-5-(naphthalene-2-yl)-1H-pyrrol-2(3H)-one]
MIC [1]: 6.25 µg/mL (≈ 15 µM)
MIC [2]: 50 µg/mL (≈ 120 µM)
MIC [3]: 50 µg/mL (≈ 120 µM)
MIC [4]: 6.25 µg/mL (≈ 15 µM)
MIC (Aspergillus niger): 12.5 µg/mL (≈ 30 µM)
MIC (Aspergillus flavus): 12.5 µg/mL (≈ 30 µM)
% Inhibition ± SEM After 1 h [5]: 62 ± 0.09^∗ %
% Inhibition ± SEM After 2 h [5]: 66 ± 0.18^∗∗ %
% Inhibition ± SEM After 3 h [5]: 53 ± 0.17%
Central analgesic activity [tail immersion (reaction time in min)] 1 h [6]: 1.8 ± 0.2 min
Central analgesic activity [tail immersion (reaction time in min)] 2 h [6]: 4.2 ± 0.6 min
Peripheral analgesic activity (writhing test) No. of writhing [7]: 13.8 ± 4.4^∗
Peripheral analgesic activity (writhing test) % Protection [7]: 67.14%
Ulcerogenic activity (severity index) (mucosal damage): 0.43 ± 0.33

O=C1C(=Cc2cc3cc([N+](=O)[O-])ccc3nc2Cl)C=C(c2ccc3ccccc3c2)N1Cc1ccccc1 [Compound 7d, 1-Benzyl-3-[(2-chloro-6-nitroquinolin-3-yl)methylene]-5-(naphthalene-2-yl)-1H-pyrrol-2(3H)-one]
MIC [1]: 25 µg/mL (≈ 48.3 µM)
MIC [2]: 25 µg/mL (≈ 48.3 µM)
MIC [3]: > 100 µg/mL
MIC [4]: 25 µg/mL (≈ 48.3 µM)
MIC (Aspergillus niger): 25 µg/mL (≈ 48.3 µM)
MIC (Aspergillus flavus): 50 µg/mL (≈ 96.5 µM)
% Inhibition ± SEM After 1 h [5]: 83 ± 0.06^∗∗ %
% Inhibition ± SEM After 2 h [5]: 73 ± 0.15^∗∗ %
% Inhibition ± SEM After 3 h [5]: 66 ± 0.26%
Central analgesic activity [tail immersion (reaction time in min)] 1 h [6]: 3.2 ± 0.4^∗ min
Central analgesic activity [tail immersion (reaction time in min)] 2 h [6]: 5.4 ± 1.9 min
Peripheral analgesic activity (writhing test) No. of writhing [7]: 21.0 ± 10.0^∗
Peripheral analgesic activity (writhing test) % Protection [7]: 50%
Ulcerogenic activity (severity index) (mucosal damage): 0.40 ± 0.32

O=C1NC(c2ccc3ccccc3c2)=CC1=Cc1cc2cc([N+](=O)[O-])ccc2nc1Cl [Compound 6d, 3-[(2-Chloro-6-nitroquinolin-3-yl)methylene]-5-(naphthalene-2-yl)-1H-pyrrol-2(3H)-one]
MIC [1]: 6.25 µg/mL (≈ 14.6 µM)
MIC [2]: 12.5 µg/mL (≈ 29.2 µM)
MIC [3]: 12.5 µg/mL (≈ 29.2 µM)
MIC [4]: 6.25 µg/mL (≈ 14.6 µM)
MIC (Aspergillus niger): 6.25 µg/mL (≈ 14.6 µM)
MIC (Aspergillus flavus): 12.5 µg/mL (≈ 29.2 µM)
% Inhibition ± SEM After 1 h [5]: 58 ± 0.25^∗ %
% Inhibition ± SEM After 2 h [5]: 60 ± 0.22^∗∗ %
% Inhibition ± SEM After 3 h [5]: 29 ± 0.16%
% Inhibition ± SEM After 4 h [5]: 48 ± 0.15^∗ %

O=C1C(=Cc2cc3cc(Cl)ccc3nc2Cl)C=C(c2ccc(-c3ccccc3)cc2)N1Cc1ccccc1 [Compound 7f, 1-Benzyl-3-[(2,6-dichloroquinolin-3-yl)methylene]-5-(biphenyl-4-yl)-1H-pyrrol-2(3H)-one]
MIC [1]: 12.5 µg/mL (≈ 23.4 µM)
MIC [2]: 25 µg/mL (≈ 46.9 µM)
MIC [3]: 50 µg/mL (≈ 93.7 µM)
MIC [4]: 12.5 µg/mL (≈ 23.4 µM)
MIC (Aspergillus niger): 25 µg/mL (≈ 46.9 µM)
MIC (Aspergillus flavus): 50 µg/mL (≈ 93.7 µM)
% Inhibition ± SEM After 1 h [5]: 84 ± 0.12%
% Inhibition ± SEM After 2 h [5]: 74 ± 0.19^∗∗ %
% Inhibition ± SEM After 3 h [5]: 63 ± 0.14^∗ %
Central analgesic activity [tail immersion (reaction time in min)] 1 h [6]: 3.2 ± 0.2^∗ min
Central analgesic activity [tail immersion (reaction time in min)] 2 h [6]: 6.2 min and 6.2 ± 1.5^∗ min
Peripheral analgesic activity (writhing test) No. of writhing [7]: 12.8 ± 3.8^∗∗
Ulcerogenic activity (severity index) (mucosal damage): 0.53 ± 0.12

O=C1OC(c2ccc(-c3ccccc3)cc2)=CC1=Cc1cc2cc([N+](=O)[O-])ccc2nc1Cl [Compound 5h, 3-[(2-Chloro-6-nitroquinolin-3-yl)methylene]-5-(biphenyl-4-yl)furan-2(3H)-one]
MIC [1]: 25 µg/mL (≈ 55 µM)
MIC [2]: 50 µg/mL (≈ 110 µM)
MIC [3]: > 100 µg/mL
MIC [4]: > 100 µg/mL
MIC (Aspergillus niger): 25 µg/mL (≈ 55 µM)
MIC (Aspergillus flavus): 25 µg/mL (≈ 55 µM)
% Inhibition ± SEM After 1 h [5]: 73 ± 0.08^∗∗ %
% Inhibition ± SEM After 2 h [5]: 58 ± 0.15^∗∗ %
% Inhibition ± SEM After 3 h [5]: 50 ± 0.13%
Central analgesic activity [tail immersion (reaction time in min)] 1 h [6]: 4.3 min and 4.3 ± 0.4^∗∗ min
Central analgesic activity [tail immersion (reaction time in min)] 2 h [6]: 6.2 min and 6.2 ± 1.5^∗ min
Peripheral analgesic activity (writhing test) No. of writhing [7]: 7.6 ± 2.3^∗∗
Ulcerogenic activity (severity index) (mucosal damage): 0.40 ± 0.36
